Laboratory results: ChEMBL document CHEMBL1629545, “A morpholino oligomer targeting highly conserved internal ribosome entry site sequence is able to inhibit multiple species of picornavirus” (Antimicrob Agents Chemother, 2008)

How the values were obtained:
Assay type in all cases: cell-based
HeLa = test: Cytotoxicity against human HeLa cells at 1 to 10 uM after 24 hrs by MTS assay
Method in brief: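 HeLa cells at ~80% confluence, uninfected, exposed to 1–100 μM PPMO or water (mock) in serum-free DMEM-F-12 (1:1) for 24 h. MTS reagent was added for 4 h and absorbance read at 492 nm. Viability was expressed as percent of water-treated cells (set to 100%), averaged over 12 wells.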

Vero = test: Cytotoxicity against African green monkey Vero cells at 10 uM after 24 hrs by MTS assay; conditions: chlorocebus sabaeus
SK-N-MC = test: Cytotoxicity against human SK-N-MC cell at 10 uM after 24 hrs by MTS assay

Measured: Activity

Cc1cn([C@H]2CN(P(=O)(OC[C@@H]3CN(P(=O)(OC[C@@H]4CN(P(=O)(OC[C@@H]5CN(P(=O)(OC[C@@H]6CN(P(=O)(OC[C@@H]7CN(P(=O)(OC[C@@H]8CN(P(=O)(OC[C@@H]9CNC[C@H](n%10cnc%11c(=O)[nH]c(N)nc%11%10)O9)N(C)C)C[C@H](n9cnc%10c(N)ncnc%109)O8)N(C)C)C[C@H](n8cnc9c(=O)[nH]c(N)nc98)O7)N(C)C)C[C@H](n7cnc8c(N)ncnc87)O6)N(C)C)C[C@H](n6ccc(N)nc6=O)O5)N(C)C)C[C@H](n5ccc(N)nc5=O)O4)N(C)C)C[C@H](n4cnc5c(N)ncnc54)O3)N(C)C)C[C@@H](COP(=O)(N(C)C)N3C[C@@H](COP(=O)(N(C)C)N4C[C@@H](COP(=O)(N(C)C)N5C[C@@H](COP(=O)(N(C)C)N6C[C@@H](COP(=O)(N(C)C)N7C[C@@H](COP(=O)(N(C)C)N8C[C@@H](COP(=O)(N(C)C)N9C[C@@H](COP(=O)(N(C)C)N%10C[C@@H](COP(=O)(N(C)C)N%11C[C@@H](COP(=O)(N(C)C)N%12C[C@@H](COP(=O)(N(C)C)N%13C[C@@H](COP(=O)(N(C)C)N%14C[C@@H](COP(=O)(N(C)C)N%15C[C@@H](COP(=O)(N(C)C)N%16CCN(C(=O)[C@H](CS)NC(=O)[C@H](Cc%17ccccc%17)NC(=O)[C@H](Cc%17ccccc%17)NC(=O)[C@H](CCCNC(=N)N)NC(=O)[C@H](CCCNC(=N)N)NC(=O)[C@H](CCCNC(=N)N)NC(=O)[C@H](CCCNC(=N)N)NC(=O)[C@H](CCCNC(=N)N)NC(=O)[C@H](CCCNC(=N)N)NC(=O)[C@H](CCCNC(=N)N)NC(=O)[C@H](CCCNC(=N)N)NC(=O)[C@@H](N)CCCNC(=N)N)CC%16)O[C@@H](n%16ccc(N)nc%16=O)C%15)O[C@@H](n%15cnc%16c(N)ncnc%16%15)C%14)O[C@@H](n%14cnc%15c(N)ncnc%15%14)C%13)O[C@@H](n%13cnc%14c(N)ncnc%14%13)C%12)O[C@@H](n%12cnc%13c(=O)[nH]c(N)nc%13%12)C%11)O[C@@H](n%11cnc%12c(=O)[nH]c(N)nc%12%11)C%10)O[C@@H](n%10cc(C)c(=O)[nH]c%10=O)C9)O[C@@H](n9cnc%10c(N)ncnc%109)C8)O[C@@H](n8ccc(N)nc8=O)C7)O[C@@H](n7cnc8c(N)ncnc87)C6)O[C@@H](n6cc(C)c(=O)[nH]c6=O)C5)O[C@@H](n5cnc6c(N)ncnc65)C4)O[C@@H](n4cnc5c(=O)[nH]c(N)nc54)C3)O2)c(=O)[nH]c1=O (some centres undefined)
Non-toxic: all assays above

Cc1cn([C@H]2CNC[C@@H](COP(=O)(N(C)C)N3C[C@@H](COP(=O)(N(C)C)N4C[C@@H](COP(=O)(N(C)C)N5C[C@@H](COP(=O)(N(C)C)N6C[C@@H](COP(=O)(N(C)C)N7C[C@@H](COP(=O)(N(C)C)N8C[C@@H](COP(=O)(N(C)C)N9C[C@@H](COP(=O)(N(C)C)N%10C[C@@H](COP(=O)(N(C)C)N%11C[C@@H](COP(=O)(N(C)C)N%12C[C@@H](COP(=O)(N(C)C)N%13C[C@@H](COP(=O)(N(C)C)N%14C[C@@H](COP(=O)(N(C)C)N%15C[C@@H](COP(=O)(N(C)C)N%16C[C@@H](COP(=O)(N(C)C)N%17C[C@@H](COP(=O)(N(C)C)N%18C[C@@H](COP(=O)(N(C)C)N%19C[C@@H](COP(=O)(N(C)C)N%20C[C@@H](COP(=O)(N(C)C)N%21C[C@@H](COP(=O)(N(C)C)N%22C[C@@H](COP(=O)(N(C)C)N%23CCN(C(=O)[C@H](CS)NC(=O)[C@H](Cc%24ccccc%24)NC(=O)[C@H](Cc%24ccccc%24)NC(=O)[C@H](CCCNC(=N)N)NC(=O)[C@H](CCCNC(=N)N)NC(=O)[C@H](CCCNC(=N)N)NC(=O)[C@H](CCCNC(=N)N)NC(=O)[C@H](CCCNC(=N)N)NC(=O)[C@H](CCCNC(=N)N)NC(=O)[C@H](CCCNC(=N)N)NC(=O)[C@H](CCCNC(=N)N)NC(=O)[C@@H](N)CCCNC(=N)N)CC%23)O[C@@H](n%23cnc%24c(=O)[nH]c(N)nc%24%23)C%22)O[C@@H](n%22cnc%23c(=O)[nH]c(N)nc%23%22)C%21)O[C@@H](n%21ccc(N)nc%21=O)C%20)O[C@@H](n%20cnc%21c(=O)[nH]c(N)nc%21%20)C%19)O[C@@H](n%19cc(C)c(=O)[nH]c%19=O)C%18)O[C@@H](n%18ccc(N)nc%18=O)C%17)O[C@@H](n%17cc(C)c(=O)[nH]c%17=O)C%16)O[C@@H](n%16cc(C)c(=O)[nH]c%16=O)C%15)O[C@@H](n%15ccc(N)nc%15=O)C%14)O[C@@H](n%14ccc(N)nc%14=O)C%13)O[C@@H](n%13cnc%14c(N)ncnc%14%13)C%12)O[C@@H](n%12cc(C)c(=O)[nH]c%12=O)C%11)O[C@@H](n%11cnc%12c(=O)[nH]c(N)nc%12%11)C%10)O[C@@H](n%10cnc%11c(N)ncnc%11%10)C9)O[C@@H](n9cc(C)c(=O)[nH]c9=O)C8)O[C@@H](n8ccc(N)nc8=O)C7)O[C@@H](n7cnc8c(N)ncnc87)C6)O[C@@H](n6ccc(N)nc6=O)C5)O[C@@H](n5cnc6c(N)ncnc65)C4)O[C@@H](n4cnc5c(=O)[nH]c(N)nc54)C3)O2)c(=O)[nH]c1=O (some centres undefined)
Non-toxic: all assays above

Cc1cn([C@H]2CN(P(=O)(OC[C@@H]3CN(P(=O)(OC[C@@H]4CN(P(=O)(OC[C@@H]5CN(P(=O)(OC[C@@H]6CN(P(=O)(OC[C@@H]7CNC[C@H](n8cnc9c(=O)[nH]c(N)nc98)O7)N(C)C)C[C@H](n7ccc(N)nc7=O)O6)N(C)C)C[C@H](n6cnc7c(N)ncnc76)O5)N(C)C)C[C@H](n5cnc6c(N)ncnc65)O4)N(C)C)C[C@H](n4ccc(N)nc4=O)O3)N(C)C)C[C@@H](COP(=O)(N(C)C)N3C[C@@H](COP(=O)(N(C)C)N4C[C@@H](COP(=O)(N(C)C)N5C[C@@H](COP(=O)(N(C)C)N6C[C@@H](COP(=O)(N(C)C)N7C[C@@H](COP(=O)(N(C)C)N8C[C@@H](COP(=O)(N(C)C)N9C[C@@H](COP(=O)(N(C)C)N%10C[C@@H](COP(=O)(N(C)C)N%11C[C@@H](COP(=O)(N(C)C)N%12C[C@@H](COP(=O)(N(C)C)N%13C[C@@H](COP(=O)(N(C)C)N%14C[C@@H](COP(=O)(N(C)C)N%15C[C@@H](COP(=O)(N(C)C)N%16C[C@@H](COP(=O)(N(C)C)N%17C[C@@H](COP(=O)(N(C)C)N%18CCN(C(=O)[C@H](CS)NC(=O)[C@H](Cc%19ccccc%19)NC(=O)[C@H](Cc%19ccccc%19)NC(=O)[C@H](CCCNC(=N)N)NC(=O)[C@H](CCCNC(=N)N)NC(=O)[C@H](CCCNC(=N)N)NC(=O)[C@H](CCCNC(=N)N)NC(=O)[C@H](CCCNC(=N)N)NC(=O)[C@H](CCCNC(=N)N)NC(=O)[C@H](CCCNC(=N)N)NC(=O)[C@H](CCCNC(=N)N)NC(=O)[C@@H](N)CCCNC(=N)N)CC%18)O[C@@H](n%18cnc%19c(=O)[nH]c(N)nc%19%18)C%17)O[C@@H](n%17cc(C)c(=O)[nH]c%17=O)C%16)O[C@@H](n%16ccc(N)nc%16=O)C%15)O[C@@H](n%15cc(C)c(=O)[nH]c%15=O)C%14)O[C@@H](n%14cnc%15c(=O)[nH]c(N)nc%15%14)C%13)O[C@@H](n%13cc(C)c(=O)[nH]c%13=O)C%12)O[C@@H](n%12cc(C)c(=O)[nH]c%12=O)C%11)O[C@@H](n%11cc(C)c(=O)[nH]c%11=O)C%10)O[C@@H](n%10ccc(N)nc%10=O)C9)O[C@@H](n9cnc%10c(=O)[nH]c(N)nc%109)C8)O[C@@H](n8cc(C)c(=O)[nH]c8=O)C7)O[C@@H](n7cc(C)c(=O)[nH]c7=O)C6)O[C@@H](n6cc(C)c(=O)[nH]c6=O)C5)O[C@@H](n5cc(C)c(=O)[nH]c5=O)C4)O[C@@H](n4ccc(N)nc4=O)C3)O2)c(=O)[nH]c1=O (some centres undefined)
Non-toxic: all assays above
